Measurements from ChEMBL document CHEMBL1137561 (J Med Chem, 2007).

Experiments:
[1] = Resistance index, Ratio of EC50 for drug-resistant HIV1 with RT K103N mutation in MT4 cells to EC50 for HIV1 NL43 in MT4 cells
[2] = Cytotoxicity against MT4 cells after 4 days by MTT method; type: cell-based; details: human
Summary of the method: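 Mock-infected (noninfected) MT-4 cells, run in parallel with the antiviral test. Viable cells read by the MTT tetrazolium colorimetric method. […] Means ± SD from at least two experiments. The top concentration was limited where compounds precipitated in the culture medium.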

[3] = system: Human immunodeficiency virus 1; experiment: Antiviral activity against HIV1 NL43 in MT4 cells assessed as inhibition of viral induced cytopathic effect after 5 days by MTT method; details: Human immunodeficiency virus 1, NL43, MT4, 120 h
[4] = biological target: Human immunodeficiency virus type 1 reverse transcriptase (Human immunodeficiency virus 1, UniProt Q72547, V106A); experiment: Inhibition of HIV1 reverse transcriptase V106A mutant
[5] = system: Human immunodeficiency virus 1; experiment: Antiviral activity against HIV1 with reverse transcriptase K103N mutation in MT4 cells assessed as inhibition of viral induced cytopathic effect by MTT method; type: functional, organism-based; details: Human immunodeficiency virus 1, MT4
Summary of the method: (§1)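 MT-4 cells infected with the HIV-1 NNRTI-resistant mutant strain. Viable cells scored at day 5 post-infection by the MTT tetrazolium colorimetric method. […] Values are means ± SD from at least two experiments.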

[6] = biological target: Human immunodeficiency virus type 1 reverse transcriptase (Human immunodeficiency virus 1, UniProt Q72547); experiment: Inhibition of wild type HIV1 3B reverse transcriptase
[7] = biological target: Human immunodeficiency virus type 1 reverse transcriptase (Human immunodeficiency virus 1, UniProt Q72547, Y188L); experiment: Inhibition of HIV1 reverse transcriptase Y188L mutant
[8] = Selectivity index, ratio of CC50 for MT4 cells to EC50 for HIV1 NL43 infected MT4 cells; type: functional
[9] = Resistance index, Ratio of EC50 for drug-resistant HIV1 with RT IRLL98 mutation in MT4 cells to EC50 for HIV1 NL43 in MT4 cells
[10] = biological target: Human immunodeficiency virus type 1 reverse transcriptase (Human immunodeficiency virus 1, UniProt Q72547, L100I); experiment: Inhibition of HIV1 reverse transcriptase L100I mutant
[11] = system: Human immunodeficiency virus 1; experiment: Antiviral activity against HIV1 with reverse transcriptase Y181C mutation in MT4 cells assessed as inhibition of viral induced cytopathic effect by MTT method; type: functional, organism-based; details: Human immunodeficiency virus 1, MT4
Summary of the method: as §1

[12] = system: Human immunodeficiency virus 1; experiment: Antiviral activity against HIV1 with reverse transcriptase Y188L mutation in MT4 cells assessed as inhibition of viral induced cytopathic effect by MTT method; type: functional, organism-based; details: Human immunodeficiency virus 1, MT4
Summary of the method: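 MT-4 cells infected with the HIV-1 NNRTI-resistant mutant strain. Viable cells scored at day 5 post-infection by the MTT tetrazolium colorimetric method. Values are means ± SD from at least two experiments.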

[13] = Inhibition of HIV1 reverse transcriptase Y1811 mutant; design: species or system Human immunodeficiency virus 1
Summary of the method: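 Recombinant HIV-1 RT Y181I mutant, purified to >95%, 10 min preincubation with inhibitor. Radioactive nucleotide incorporation into poly(rA)/oligo(dT) 10:1 was followed at varied nucleotide substrate levels, sampling every 2 min for initial velocities. Inhibitor spanned 0.2–5 Ki. Ki came from Lineweaver-Burk and Dixon plots. Means ± SD of at least three experiments.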

[14] = Resistance index, Ratio of EC50 for drug-resistant HIV1 with RT Y188L mutation in MT4 cells to EC50 for HIV1 NL43 in MT4 cells
[15] = biological target: Human immunodeficiency virus type 1 reverse transcriptase (Human immunodeficiency virus 1, UniProt Q72547, K103N); experiment: Inhibition of HIV1 reverse transcriptase K103N mutant
[16] = system: Human immunodeficiency virus 1; experiment: Antiviral activity against HIV1 with reverse transcriptase IRLL98 mutation in MT4 cells assessed as inhibition of viral induced cytopathic effect by MTT method; type: functional, organism-based; details: Human immunodeficiency virus 1, MT4
[17] = system: Human immunodeficiency virus 1; experiment: Resistance index, ratio of Ki for HIV1 reverse transcriptase Y181I mutant to Ki for wild type HIV1 3B reverse transcriptase
Summary of the method: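 Initial velocities came from radioactive nucleotide incorporation into poly(rA)/oligo(dT) 10:1, sampled every 2 min. Inhibitor spanned 0.2–5 Ki, with Lineweaver-Burk and Dixon plots. Fold-resistance is Ki mutant / Ki wild type.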

[18] = Resistance index, Ratio of EC50 for drug-resistant HIV1 with RT Y181C mutation in MT4 cells to EC50 for HIV1 NL43 in MT4 cells
[19] = biological target: Human immunodeficiency virus type 1 reverse transcriptase (Human immunodeficiency virus 1, UniProt Q72547, V179D); experiment: Inhibition of HIV1 reverse transcriptase V179D mutant

SMILES	Ratio EC50 [1]	CC50 at 96 h [2] [nM]	EC50 [3] [nM]	Ki [4] [nM]	EC50 [5] [nM]	Ki [6] [nM]	Ki [7] [nM]	Ratio CC50/EC50 [8]	Ratio EC50 [9]	Ki [10] [nM]	EC50 [11] [nM]	EC50 [12] [nM]	Ki [13] [nM]	Ratio EC50 [14]	Ki [15] [nM]	EC50 [16] [nM]	Ratio Ki [17]	Ratio EC50 [18]	Ki [19] [nM]
Cc1c(C(C)c2c(F)cccc2F)nc(N(C)C(C)C)[nH]c1=O (centres undefined)	12	> 81000	0.5	30	6	40	1190	>162000	2	10000	0.7	40	850	80	80	1	21	1.4	–
Cc1c(C(C)c2c(F)cccc2F)nc(N(C)C)[nH]c1=O (centres undefined)	167	> 17000	0.3	100	50	100	500	>56667	17	1000	14	50	4000	167	500	5	40	47	2000
CN(C)c1nc(Cc2c(F)cccc2F)cc(=O)[nH]1	–	> 94000	23	500	> 10000	80	30000	>4087	87	10000	3600	> 10000	–	–	3000	2000	37	156	5000
O=c1cc(Cc2c(F)cccc2F)nc(N2CCSCC2)[nH]1	–	> 77000	35	500	> 10000	200	1000	>2200	–	10000	> 10000	> 10000	400	–	1500	> 10000	2	–	5000
CCC(c1nc(N(C)C)[nH]c(=O)c1C)c1c(F)cccc1F (centres undefined)	261	> 81000	7	> 40000	1830	1000	> 20000	>11571	169	> 20000	290	480	> 20000	69	> 20000	1180	–	41	> 40000
Cc1c(C(C)c2c(F)cccc2F)nc(SC2CCCC2)[nH]c1=O (centres undefined)	225	> 3000	1	500	225	5	1400	>3000	120	300	97	> 3000	900	–	30	120	180	97	250
CCCNc1nc(C(C)c2c(F)cccc2F)c(C)c(=O)[nH]1 (centres undefined)	125	35000	3	40	370	40	3110	11667	30	310	60	> 10000	5020	–	470	90	125	20	–
CCCN(C)c1nc(C(C)c2c(F)cccc2F)c(C)c(=O)[nH]1 (centres undefined)	17	> 78000	0.6	20	10	30	1430	>130000	1.7	180	0.6	30	1260	50	170	1	42	1	–
